Values after ≈ are worked out from the molar mass of the structure shown. Where a SMILES comes first, the peptide text is derived from it. Bridges are numbered along the chain shown (N, C = ends). [ ]: non-standard residue; d: D form. The star is where a group is joined. ξ: configuration not given here. Octanoyl(7-Me) = CC(C)CCCCCC(=O)*; Hexanoyl(4ξ-Me) = CCC(C)CCC(=O)*; dOrn = NCCC[C@@H](N)C(=O)O; Orn = NCCC[C@H](N)C(=O)O; Dap = NC[C@H](N)C(=O)O; Alloc = C=CCOC(=O)*; OAll = C=CCO* A value given as a limit tells only on which side of the number the result lay.

System in one series: not listed separately
The series can be described thus: Hemolytic activity in sheep red blood cell assessed as hemolysis at 1 to 128 ug/ml incubated for 1 hrs relative to control. In kind it is toxicity, cell-based, Ovis aries, Erythrocyte. The note with it: sheep red blood cells (erythrocytes), at 1 to 128 µg/mL, dose 1-128 µg/ml, read-out: Activity. The method, boiled down: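 Defibrinated sheep erythrocytes washed five times in PBS with 0.002% Tween20 and normalized so the Triton control reads 2.5–3.0 at 415 nm. Mixed 1:1 with compound serial dilutions (128–1 μg/mL) and incubated 1 h at 37 °C, 500 rpm. Supernatant A415 is background-corrected with buffer and expressed as percent of 0.1% Triton X-100 (final). Run in triplicate.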
On to `CC[C@H](C)[C@H](NC(=O)[C@H](CO)NC(=O)[C@H](Cc1c[nH]c2ccccc12)NC(=O)[C@@H](CCCN)NC(=O)CNC(=O)[C@H](CCCN)NC(=O)[C@@H](CCCN)NC(=O)[C@@H](Cc1c[nH]c2ccccc12)NC(=O)[C@@H](Cc1ccc(O)cc1)NC(=O)[C@@H](CO)NC(=O)CCCCCC(C)C)C(=O)N[C@@H](CC(N)=O)C(=O)NCC(=O)NCC(N)=O` ({Octanoyl(7-Me)}-[dS][dY][dW][dOrn][Orn]G[dOrn]WSINGG-NH2), for which the hemolysis at 1 h is < 0.1%.
Same read-out and setting: for `C=CCOC(=O)NC[C@H](NC(=O)[C@H](Cc1c[nH]c2ccccc12)NC(=O)[C@@H](CCCN)NC(=O)CNC(=O)[C@H](CCCN)NC(=O)[C@@H](CCCN)NC(=O)[C@@H](Cc1c[nH]c2ccccc12)NC(=O)[C@@H](Cc1ccc(O)cc1)NC(=O)[C@@H](CC(N)=O)NC(=O)CCC(C)CC)C(=O)N[C@H](C(=O)NCC(N)=O)[C@@H](C)CC` (stereo not given in full) ({Hexanoyl(4ξ-Me)}-[dN][dY][dW][dOrn][Orn]G[dOrn]W[Dap](Alloc)IG-NH2) the value was < 0.1%; for `CC[C@H](C)[C@H](NC(=O)[C@H](Cc1ccccc1)NC(=O)[C@H](Cc1c[nH]c2ccccc12)NC(=O)[C@@H](CCCN)NC(=O)CNC(=O)[C@H](CCCN)NC(=O)[C@@H](CCCN)NC(=O)[C@@H](Cc1c[nH]c2ccccc12)NC(=O)[C@@H](Cc1ccc(O)cc1)NC(=O)[C@@H](CO)NC(=O)CCCCCC(C)C)C(=O)N[C@@H](CC(N)=O)C(=O)NCC(=O)NCC(N)=O` ({Octanoyl(7-Me)}-[dS][dY][dW][dOrn][Orn]G[dOrn]WFINGG-NH2), 0.6%; for `C=CCOC(=O)NC[C@H](NC(=O)[C@H](Cc1c[nH]c2ccccc12)NC(=O)[C@@H](CCCN)NC(=O)CNC(=O)[C@H](CCCN)NC(=O)[C@@H](CCCN)NC(=O)[C@@H](Cc1c[nH]c2ccccc12)NC(=O)[C@@H](Cc1ccc(O)cc1)NC(=O)[C@@H](CO)NC(=O)CCCCCC(C)C)C(=O)N[C@H](C(=O)N[C@@H](CC(N)=O)C(=O)NCC(=O)NCC(N)=O)[C@@H](C)CC` ({Octanoyl(7-Me)}-[dS][dY][dW][dOrn][Orn]G[dOrn]W[Dap](Alloc)INGG-NH2), < 0.1%.
Still for that read-out and setting: the value for `CC[C@H](C)[C@H](NC(=O)[C@@H](NC(=O)[C@H](Cc1c[nH]c2ccccc12)NC(=O)[C@@H](CCCN)NC(=O)CNC(=O)[C@H](CCCN)NC(=O)[C@@H](CCCN)NC(=O)[C@@H](Cc1c[nH]c2ccccc12)NC(=O)[C@@H](Cc1ccc(O)cc1)NC(=O)[C@@H](CO)NC(=O)CCCCCC(C)C)[C@@H](C)O)C(=O)N[C@@H](CC(N)=O)C(=O)NCC(N)=O` ({Octanoyl(7-Me)}-[dS][dY][dW][dOrn][Orn]G[dOrn]WTING-NH2) was < 0.1%; that for `CCC(C)CCC(=O)N[C@H](CC(N)=O)C(=O)N[C@H](Cc1ccc(O)cc1)C(=O)N[C@H](Cc1c[nH]c2ccccc12)C(=O)N[C@H](CCCN)C(=O)N[C@@H](CCCN)C(=O)NCC(=O)N[C@H](CCCN)C(=O)N[C@@H](Cc1c[nH]c2ccccc12)C(N)=O` (stereo not given in full) ({Hexanoyl(4ξ-Me)}-[dN][dY][dW][dOrn][Orn]G[dOrn]W-NH2) was < 0.1%.
Turning to `CCC(C)CCC(=O)N[C@H](CC(N)=O)C(=O)N[C@H](Cc1ccc(O)cc1)C(=O)N[C@H](Cc1c[nH]c2ccccc12)C(=O)N[C@H](CCCN)C(=O)N[C@@H](CCCN)C(=O)NCC(=O)N[C@H](CCCN)C(=O)N[C@@H](Cc1c[nH]c2ccccc12)C(=O)N[C@@H]1C(=O)N[C@@H]([C@@H](C)CC)C(=O)NCC(=O)N[C@@H](CO)C(=O)O[C@@H]1C` (stereo not given in full) ({Hexanoyl(4ξ-Me)}-[dN][dY][dW][dOrn][Orn]G[dOrn]WTIGS; ester 9-C), the hemolysis at 1 h was < 0.1%.
In the case of `C=CCOC(=O)CC[C@H](NC(=O)[C@H](Cc1c[nH]c2ccccc12)NC(=O)[C@@H](CCCN)NC(=O)CNC(=O)[C@H](CCCN)NC(=O)[C@@H](CCCN)NC(=O)[C@@H](Cc1c[nH]c2ccccc12)NC(=O)[C@@H](Cc1ccc(O)cc1)NC(=O)[C@@H](CO)NC(=O)CCCCCC(C)C)C(=O)N[C@H](C(=O)N[C@@H](CC(N)=O)C(=O)NCC(=O)NCC(N)=O)[C@@H](C)CC` ({Octanoyl(7-Me)}-[dS][dY][dW][dOrn][Orn]G[dOrn]WE(OAll)INGG-NH2), the hemolysis at 1 h was < 0.1%.
With `CC[C@H](C)[C@H](NC(=O)[C@@H](NC(=O)[C@H](Cc1c[nH]c2ccccc12)NC(=O)[C@@H](CCCN)NC(=O)CNC(=O)[C@H](CCCN)NC(=O)[C@@H](CCCN)NC(=O)[C@@H](Cc1c[nH]c2ccccc12)NC(=O)[C@@H](Cc1ccc(O)cc1)NC(=O)[C@@H](CO)NC(=O)CCCCCC(C)C)[C@@H](C)O)C(=O)N[C@@H](CC(N)=O)C(=O)NCC(=O)NCC(N)=O` ({Octanoyl(7-Me)}-[dS][dY][dW][dOrn][Orn]G[dOrn]WTINGG-NH2), the hemolysis at 1 h is < 0.1%.
`CC(C)CCCCCC(=O)N[C@H](CO)C(=O)N[C@H](Cc1ccc(O)cc1)C(=O)N[C@H](Cc1c[nH]c2ccccc12)C(=O)N[C@H](CCCN)C(=O)N[C@@H](CCCN)C(=O)NCC(=O)N[C@H](CCCN)C(=O)N[C@@H](Cc1c[nH]c2ccccc12)C(N)=O` ({Octanoyl(7-Me)}-[dS][dY][dW][dOrn][Orn]G[dOrn]W-NH2): the hemolysis at 1 h is < 0.1%.
On to `CC[C@H](C)[C@H](NC(=O)[C@H](CC(C)C)NC(=O)[C@H](Cc1c[nH]c2ccccc12)NC(=O)[C@@H](CCCN)NC(=O)CNC(=O)[C@H](CCCN)NC(=O)[C@@H](CCCN)NC(=O)[C@@H](Cc1c[nH]c2ccccc12)NC(=O)[C@@H](Cc1ccc(O)cc1)NC(=O)[C@@H](CO)NC(=O)CCCCCC(C)C)C(=O)N[C@@H](CC(N)=O)C(=O)NCC(=O)NCC(N)=O` ({Octanoyl(7-Me)}-[dS][dY][dW][dOrn][Orn]G[dOrn]WLINGG-NH2), for which the hemolysis at 1 h was < 0.1%.
With `CCC(C)CCC(=O)N[C@H](CC(N)=O)C(=O)N[C@H](Cc1ccc(O)cc1)C(=O)N[C@H](Cc1c[nH]c2ccccc12)C(=O)N[C@H](CCCN)C(=O)N[C@@H](CCCN)C(=O)NCC(=O)N[C@H](CCCN)C(=O)N[C@@H](Cc1c[nH]c2ccccc12)C(=O)N[C@H](C(N)=O)[C@@H](C)O` (stereo not given in full) ({Hexanoyl(4ξ-Me)}-[dN][dY][dW][dOrn][Orn]G[dOrn]WT-NH2), the hemolysis at 1 h is < 0.1%.
As for `CC[C@H](C)[C@H](NC(=O)[C@H](CC(N)=O)NC(=O)[C@H](Cc1c[nH]c2ccccc12)NC(=O)[C@@H](CCCN)NC(=O)CNC(=O)[C@H](CCCN)NC(=O)[C@@H](CCCN)NC(=O)[C@@H](Cc1c[nH]c2ccccc12)NC(=O)[C@@H](Cc1ccc(O)cc1)NC(=O)[C@@H](CO)NC(=O)CCCCCC(C)C)C(=O)N[C@@H](CC(N)=O)C(=O)NCC(=O)NCC(N)=O` ({Octanoyl(7-Me)}-[dS][dY][dW][dOrn][Orn]G[dOrn]WNINGG-NH2), the hemolysis at 1 h was < 0.1%.
As for `CC[C@H](C)[C@H](NC(=O)[C@@H](NC(=O)[C@H](Cc1c[nH]c2ccccc12)NC(=O)[C@@H](CCCN)NC(=O)CNC(=O)[C@H](CCCN)NC(=O)[C@@H](CCCN)NC(=O)[C@@H](Cc1c[nH]c2ccccc12)NC(=O)[C@@H](Cc1ccc(O)cc1)NC(=O)[C@@H](CO)NC(=O)CCCCCC(C)C)[C@@H](C)O)C(=O)N[C@@H](CC(N)=O)C(=O)NCC(=O)NCC(=O)O` ({Octanoyl(7-Me)}-[dS][dY][dW][dOrn][Orn]G[dOrn]WTINGG-OH), the hemolysis at 1 h was < 0.1%.
`CC(C)CCCCCC(=O)N[C@H](CO)C(=O)N[C@H](Cc1ccc(O)cc1)C(=O)N[C@H](Cc1c[nH]c2ccccc12)C(=O)N[C@H](CCCN)C(=O)N[C@@H](CCCN)C(=O)NCC(=O)N[C@H](CCCN)C(=O)N[C@@H](Cc1c[nH]c2ccccc12)C(=O)N[C@H](C(N)=O)[C@@H](C)O` ({Octanoyl(7-Me)}-[dS][dY][dW][dOrn][Orn]G[dOrn]WT-NH2): the hemolysis at 1 h was < 0.1%.
Consider `CCC(C)CCC(=O)N[C@H](CC(N)=O)C(=O)N[C@H](Cc1ccc(O)cc1)C(=O)N[C@H](Cc1c[nH]c2ccccc12)C(=O)N[C@H](CCCN)C(=O)N[C@@H](CCCN)C(=O)NCC(=O)N[C@H](CCCN)C(=O)N[C@@H](Cc1c[nH]c2ccccc12)C(=O)N[C@H](C(=O)N[C@H](C(=O)NCC(=O)N[C@@H](CO)C(N)=O)[C@@H](C)CC)[C@@H](C)O` (stereo not given in full) ({Hexanoyl(4ξ-Me)}-[dN][dY][dW][dOrn][Orn]G[dOrn]WTIGS-NH2), for which the hemolysis at 1 h is < 0.1%.
`CCC(C)CCC(=O)N[C@H](CC(N)=O)C(=O)N[C@H](Cc1ccc(O)cc1)C(=O)N[C@H](Cc1c[nH]c2ccccc12)C(=O)N[C@H](CCCN)C(=O)N[C@@H](CCCN)C(=O)NCC(=O)N[C@H](CCCN)C(=O)N[C@@H](Cc1c[nH]c2ccccc12)C(=O)N[C@H](C(=O)N[C@H](C(N)=O)[C@@H](C)CC)[C@@H](C)O` (stereo not given in full) ({Hexanoyl(4ξ-Me)}-[dN][dY][dW][dOrn][Orn]G[dOrn]WTI-NH2): the hemolysis at 1 h is < 0.1%.
For `CCC(C)CCC(=O)N[C@H](CC(N)=O)C(=O)N[C@H](Cc1ccc(O)cc1)C(=O)N[C@H](Cc1c[nH]c2ccccc12)C(=O)N[C@H](CCCN)C(=O)N[C@@H](CCCN)C(=O)NCC(=O)N[C@H](CCCN)C(=O)N[C@@H](Cc1c[nH]c2ccccc12)C(=O)N[C@H](C(=O)N[C@H](C(=O)NCC(=O)N[C@@H](CO)C(=O)O)[C@@H](C)CC)[C@@H](C)O` (stereo not given in full) ({Hexanoyl(4ξ-Me)}-[dN][dY][dW][dOrn][Orn]G[dOrn]WTIGS-OH), the hemolysis at 1 h was < 0.1%.

Another series deals with Escherichia coli. The series can be described thus: Antibacterial activity Escherichia coli ATCC 25922 assessed as inhibition of visible bacterial growth incubated for 18 hrs by microbroth dilution assay.
Conditions: not given
It counts as functional. The method, boiled down:
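CLSI broth microdilution. Strains streaked from glycerol stocks onto blood agar (16 h, 37 °C); single colonies grown in TSB at 37 °C, 220 rpm, to OD600 about 0.5. Diluted in MHB to 2 × 10^5 CFU/mL and mixed 1:1 with compounds serially diluted in MHB from DMSO stocks (colistin from water stocks), polypropylene plates. Sealed, 18 h at 37 °C, 600 rpm. MIC taken as lowest concentration preventing visible growth, three technical replicates.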
A general note: Dilution methods test growth across graded concentrations, often in twofold steps.
Take `CC[C@H](C)[C@H](NC(=O)[C@@H](NC(=O)[C@H](Cc1c[nH]c2ccccc12)NC(=O)[C@@H](CCCN)NC(=O)[C@H](C)NC(=O)[C@H](CCCN)NC(=O)[C@@H](CCCN)NC(=O)[C@@H](Cc1c[nH]c2ccccc12)NC(=O)[C@@H](Cc1ccc(O)cc1)NC(=O)[C@@H](CO)NC(=O)CCCCCC(C)C)[C@@H](C)O)C(=O)N[C@@H](CC(N)=O)C(=O)NCC(=O)NCC(N)=O` ({Octanoyl(7-Me)}-[dS][dY][dW][dOrn][Orn]A[dOrn]WTINGG-NH2): the minimum inhibitory concentration (MIC) is 4 µg/mL (≈ 2.45 µM).
Take `CC(C)CCCCCC(=O)N[C@H](CO)C(=O)N[C@H](Cc1ccc(O)cc1)C(=O)N[C@H](Cc1c[nH]c2ccccc12)C(=O)N[C@H](CCCN)C(=O)N[C@@H](CCCN)C(=O)NCC(=O)N[C@H](CCCN)C(=O)N[C@@H](Cc1c[nH]c2ccccc12)C(=O)N[C@H](C(N)=O)[C@@H](C)O` ({Octanoyl(7-Me)}-[dS][dY][dW][dOrn][Orn]G[dOrn]WT-NH2): the minimal inhibitory concentration (MIC) is > 32 µg/mL.

In general, MIC refers to the smallest concentration in the dilution series that meets the test's criterion for growth inhibition.
